Experimental data collected from several papers.
Medium: plasma

CC(=O)N(C)[C@H]1CCN(C(=O)c2cnc3c(c2)C[C@](C)(c2ccc(F)cc2)N3)C1 — AUC(0-t) (male human; oral, 30 mg, multiple doses, once daily): 3.42 µM·h
Cc1cc(-c2nccc3c2ccn3CC(=O)Nc2ccc(-c3cnccn3)cn2)ccn1 — AUC(0-t) (human; oral, 7 mg, single dose): 0.498 µM·h
CC(C)n1c(C2CCNCC2)nc2c([N+](=O)[O-])c(Br)c(Br)cc21 — AUC(0-t) (human; oral, 50 mg, patients): 451 ng·h/mL
OC[C@H]1O[C@@H](c2cc(Cc3ccc(C4CC4)cc3)c(Cl)c3c2CCO3)[C@H](O)[C@@H](O)[C@@H]1O — AUC(0-t) (human; oral, 0.3 mg, single dose, fasted): 26.5 ng·h/mL
COc1ccc2c(c1)CN(C(=O)CCN1CCC(Cc3ccccc3)CC1)CC[S@@+]2[O-] — AUC(0-t) (male human; intravenous, 0.4 mg/kg, healthy volunteers): 2410 ng·h/mL
CC(=O)O[C@H]1C(=O)[C@@]2(C)[C@H]([C@H](OC(=O)c3ccccc3)[C@]3(O)C[C@H](OC(=O)[C@H](O)[C@@H](NC(=O)c4ccccc4)c4ccccc4)C(C)=C1C3(C)C)[C@]1(OC(C)=O)CO[C@@H]1C[C@@H]2O — AUC(0-t) (human; intravenous, 60 mg/m²): 2.1 µM·h
C[C@@H](Oc1ccc(S(C)(=O)=O)cc1C(=O)N1C[C@@H]2C[C@]2(c2cc(C(F)(F)F)on2)C1)C(F)(F)F — AUC(0-t) (human; oral, 10 mg, single dose, fed): 1.81 µM·h
COc1ccc(-c2c(Nc3ccccn3)[nH]c3c(C4=CCCCC4)c(-c4ccccc4)nn3c2=O)cc1 — AUC(0-t) (human; oral, 100 mg once daily, multiple doses, steady state, patients): 66300 ng·h/mL
